Like-named read-outs stand apart in the source and are kept apart here. Marks after values point to notes of the source that are not given here.
Tests used:
[1] = type: in vivo, human; settings: for t1/2: arithmetic mean (SD); for AUC, geometric least-squares mean / Cmax, geometric least-squares mean: fixed-effect ANOVA; for Cmax / MRAUC (metabolite-to-parent AUC ratio) / MRCmax (metabolite-to-parent Cmax ratio) / AUCu / Cmax,u: geometric mean (gCV%); for tmax: median (min-max); for AUCu / Cmax,u: unbound
[2] = NCT02093728 and NCT02046850; cited from earlier work
[3] = type: in vivo, human; settings: for t1/2: arithmetic mean (SD); for tmax: median (min-max)
[4] = Hepatic impairment study: excretion in urine; type: in vivo, human
Procedure, shortened: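 Urine from hepatic-impairment and healthy subjects was collected at −12 to 0 h predose, then 0–6, 6–12, 12–24, 24–36 and 36–48 h, and every 24 h to 120 h after a single oral dose. Dosing followed an overnight fast, with fasting until 4 h postdose. Analytes were measured by LC-MS/MS (positive electrospray, MRM) against carbon-13 internal standards.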

[5] = Renal impairment study: excretion in urine and blood dialysate; type: in vivo, human
Procedure, shortened: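 Subjects were ESRD patients on haemodialysis or healthy subjects with creatinine clearance >80 mL/min, each given 50 mg orally while fasted. ESRD patients were dosed once after dialysis and, after a washout of ≥7 days, once 1 h before dialysis. Urine was collected predose and in intervals to 72 h. Dialysate spot samples were taken every 30 min, and parameters were derived by the area under the excretion rate curve method. Analysis was by LC-MS/MS.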

plasma proteins = assay: Unbound fraction in plasma; type: in vitro ADME, human; settings: healthy subjects; for fu,av: 50 mg, median (min-max)
Procedure, shortened: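 Unbound fraction was measured in human plasma by ultrafiltration after a single oral dose. Ultrafiltrate was analysed by LC-MS/MS in MRM mode with carbon-13 internal standards. Within each subject, the mean percentage unbound from 3 results was applied to all of that subject's samples to give the average fraction unbound (fu,av).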

[6] = ESRD, treatment period 1 (50 mg after dialysis)
[7] = ESRD, treatment period 2 (50 mg 1 h before dialysis)
[8] = healthy subjects, 50 mg, geometric mean (gCV%)
[9] = mild hepatic impairment, 50 mg, geometric mean (gCV%)
[10] = moderate hepatic impairment, 50 mg (N = 6) or 25 mg (N = 2), geometric mean (gCV%)
[11] = moderate hepatic impairment, 50 mg dose only
[12] = moderate hepatic impairment, 50 or 25 mg
[13] = severe hepatic impairment, 20 mg

O=C(NOCCO)c1cc2nc[nH]c2c(F)c1Nc1ccc(Br)cc1Cl [N‐desmethyl selumetinib]
Cmax, ESRD/Healthy Ratio (90%CI) ([1]; ESRD treatment period 1 vs healthy): 84.48 (61.60, 115.86) %
AUC, ESRD/Healthy Ratio (90%CI) ([1]; ESRD treatment period 1 vs healthy, 50 mg): 91.95 (67.73, 124.83) %
AUC lower when dosed before vs after dialysis ([1]; ESRD, 50 mg): 10%
Cmax lower when dosed before vs after dialysis ([1]; ESRD, 50 mg): 15%
t1/2 [1, 6]: 6.28 (2.87) ^d h
AUC, geometric least-squares mean [1, 6]: 171.0 ng·h/mL
Cmax [1, 6]: 45.1 (40.4) ng/mL
tmax [1, 6]: 1.25 (0.50‐3.00) h
Cmax, geometric least-squares mean ([1]; ESRD, treatment period 1): 45.15 ng/mL
MRAUC (metabolite-to-parent AUC ratio) ([1]; ESRD, treatment period 1): 0.0864 (45.9) ^d
MRCmax (metabolite-to-parent Cmax ratio) ([1]; ESRD, treatment period 1): 0.0623 (42.8)
t1/2 [1, 7]: 5.79 (2.52) ^d h
Cmax [1, 7]: 38.5 (57.7) ng/mL
tmax [1, 7]: 1.50 (1.00‐2.00) h
MRAUC (metabolite-to-parent AUC ratio) ([1]; ESRD, treatment period 2): 0.0930 (48.6) ^d
MRCmax (metabolite-to-parent Cmax ratio) ([1]; ESRD, treatment period 2): 0.0759 (35.9)
t1/2 ([1]; healthy subjects, 50 mg): 5.41 (1.40) h
AUC, geometric least-squares mean ([1]; healthy subjects, 50 mg): 185.9 ng·h/mL
Cmax ([1]; healthy subjects, 50 mg): 53.4 (52.1) ng/mL
tmax ([1]; healthy subjects, 50 mg): 1.50 (1.00‐3.00) h
Cmax, geometric least-squares mean ([1]; healthy subjects): 53.45 ng/mL
MRAUC (metabolite-to-parent AUC ratio) ([1]; healthy subjects): 0.0710 (38.4)
MRCmax (metabolite-to-parent Cmax ratio) ([1]; healthy subjects): 0.0619 (32.9)
AUCu [1, 6]: 2.10 (19.2) ^e ng·h/mL
Cmax,u [1, 6]: 0.561 (14.8) ^e ng/mL
AUCu ([1]; healthy subjects, 50 mg): 1.72 (14.4) ^e ng·h/mL
Cmax,u ([1]; healthy subjects, 50 mg): 0.619 (8.5) ^e ng/mL
AUC and Cmax as percentage of the parent compound [2]: ~7%
AUC(0–t)/dose, geometric least-squares mean ([3]; healthy subjects, 50 mg): 4.841 ng·h/mL/mg
Cmax/dose, geometric least-squares mean ([3]; healthy subjects, 50 mg): 1.809 ng/mL/mg
t1/2 ([3]; healthy subjects, 50 mg): 9.24 (3.33) h
AUC(0–t)/dose [3, 8]: 4.84 (43.4) ng·h/mL/mg
Cmax/dose [3, 8]: 1.81 (57.0) ng/mL/mg
tmax ([3]; healthy subjects, 50 mg): 1.00 (1.00‐2.00) h
AUC(0-t)/dose lower than in healthy subjects ([3]; mild hepatic impairment): 49%
Cmax/dose lower than in healthy subjects ([3]; mild hepatic impairment): 56%
AUC(0–t)/dose, geometric least-squares mean ([3]; mild hepatic impairment, 50 mg): 2.445 ng·h/mL/mg
Cmax/dose, geometric least-squares mean ([3]; mild hepatic impairment, 50 mg): 0.8041 ng/mL/mg
t1/2 ([3]; mild hepatic impairment, 50 mg): 5.18 (1.51) ^f h
AUC(0–t)/dose [3, 9]: 2.45 (41.1) ng·h/mL/mg
Cmax/dose [3, 9]: 0.804 (57.7) ng/mL/mg
tmax ([3]; mild hepatic impairment, 50 mg): 1.50 (1.00‐4.00) h
AUC(0–t)/dose, Hepatic impairment/healthy ratio (90%CI) ([3]; mild vs healthy): 50.51 (28.28, 90.19) %
Cmax/dose, Hepatic impairment/healthy ratio (90%CI) ([3]; mild vs healthy): 44.44 (25.70, 76.85) %
AUC(0-t)/dose lower than in healthy subjects ([3]; moderate hepatic impairment): 62%
Cmax/dose lower than in healthy subjects ([3]; moderate hepatic impairment): 70%
AUC(0–t)/dose [3, 10]: 1.83 (129.6) ng·h/mL/mg
Cmax/dose [3, 10]: 0.548 (102.8) ng/mL/mg
t1/2 [3, 11]: 7.72 (2.92) ^i h
tmax [3, 11]: 1.25 (1.00‐1.50) ^f h
AUC(0–t)/dose, geometric least-squares mean [3, 12]: 1.826 ng·h/mL/mg
Cmax/dose, geometric least-squares mean [3, 12]: 0.5485 ng/mL/mg
AUC(0–t)/dose, Hepatic impairment/healthy ratio (90%CI) ([3]; moderate vs healthy): 37.72 (21.12, 67.37) %
Cmax/dose, Hepatic impairment/healthy ratio (90%CI) ([3]; moderate vs healthy): 30.31 (17.53, 52.42) %
MRCmax (metabolite-to-parent Cmax ratio) ([3]; severe hepatic impairment, 20 mg (N = 3), geometric mean (gCV%)): 0.00778 (29.2) ^h
Cmax/dose ([3]; severe hepatic impairment, 20 mg, geometric mean (gCV%)): 0.173 (44.3) ng/mL/mg
tmax [3, 13]: 2.00 (1.50‐2.00) ^h
dose excreted in urine ([4]; healthy subjects, 50 mg): 0.78%
dose excreted in urine ([4]; mild hepatic impairment, 50 mg): 0.64%
dose excreted in urine ([4]; moderate hepatic impairment): 0.20%
dose excreted in urine [4, 13]: 0.09%
dose excreted in dialysate ([5]; ESRD, dosed 1 h before dialysis): 0.089%
fraction excreted in urine ([5]; healthy subjects, 50 mg): 0.73%
median unbound fraction (plasma proteins; in both studies): ~0.6%
fu,av (plasma proteins; hepatic impairment study): 0.61 (0.54‐0.70) ^j %
fu,av (plasma proteins; renal impairment study): 0.688 (0.659‐0.712) ^e %

From article PMC5412920 (Journal of Clinical Pharmacology, 2016)
